# ChEMBL document CHEMBL3588785 (J Med Chem, 2015)
# Active and inactive are the calls of the source. No cut-off for these calls is given here.
# How the values were obtained:
# Homo sapiens [1] = species on record: Homo sapiens; assay: Selectivity for ERK (unknown origin) over CDK7 (unknown origin) at 1 uM
# Outline: (§1)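 Panel of 125 kinases screened with compound at 1 µM; kinases inhibited above 75% were recorded.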
# Homo sapiens [2] = species on record: Homo sapiens; assay: Selectivity for ERK (unknown origin) over SRC (unknown origin) at 1 uM; outline: as §1
# [3] = Intrinsic clearance in human liver microsomes; assay type: ADME; conditions: read-out: CLH
# Hepatocyte = assay: Intrinsic clearance in rat hepatocytes; assay type: ADME, cell-based
# [4] = Clearance in mouse hepatocytes measured per 10^6 cells; assay type: ADME, cell-based, Hepatocyte; conditions: read-out: CLH
# [5] = AUC (0 to t) in mouse at 100 mg/kg, po; assay type: ADME, organism-based; conditions: in vivo
# [6] = target: T1, Mitogen-activated protein kinase 1 (Homo sapiens, UniProt P28482); assay: Inhibition of MEK U911-activated ERK2 (unknown origin) using Erktide as substrate preincubated with enzyme for 20 mins prior to substrate addition by RapidFire Mass Spectrometry in presence of ATP at Km concentration
# [7] = target: T1, Mitogen-activated protein kinase 1; assay: Inhibition of MEK U911-activated ERK2 (unknown origin) using Erktide as substrate preincubated with enzyme for 20 mins prior to substrate addition by RapidFire Mass Spectrometry in presence of ATP at higher concentration
# [8] = target: T1, Mitogen-activated protein kinase 1; assay: Inhibition of ERK2 in human A375 cells harboring B-RAF V600E mutant assessed as decrease in phospho-ERK2 level after 2 hrs by Cellomics ArrayScanTM VTI imaging analysis; assay type: cell-based, A-375
# [9] = target: T2, Mitogen-activated protein kinase; ERK1/ERK2 (Homo sapiens, UniProt P27361+P28482); assay: Inhibition of ERK1/2 in human A375 cells harboring B-RAF V600E mutant assessed as decrease in phospho-RSK level after 2 hrs by Cellomics ArrayScanTM VTI imaging analysis; assay type: cell-based; conditions: a-375
# A-375 = assay: Antiproliferative activity against human A375 cells harboring B-RAF V600E mutant after 72 hrs by Cellomics ArrayScanTM VTI imaging analysis; assay type: functional, cell-based; conditions: A-375, 72 h
# [10] = target: Dual specificity mitogen-activated protein kinase kinase 1 (Homo sapiens, UniProt Q02750); assay: Inhibition of MEK1 (unknown origin) autophosphorylation incubated with enzyme for 20 mins prior to ATP addition by ADP Glo kinase assay in presence of ATP at Km concentration
# Sequence of Dual specificity mitogen-activated protein kinase kinase 1 (Q02750 whole entry): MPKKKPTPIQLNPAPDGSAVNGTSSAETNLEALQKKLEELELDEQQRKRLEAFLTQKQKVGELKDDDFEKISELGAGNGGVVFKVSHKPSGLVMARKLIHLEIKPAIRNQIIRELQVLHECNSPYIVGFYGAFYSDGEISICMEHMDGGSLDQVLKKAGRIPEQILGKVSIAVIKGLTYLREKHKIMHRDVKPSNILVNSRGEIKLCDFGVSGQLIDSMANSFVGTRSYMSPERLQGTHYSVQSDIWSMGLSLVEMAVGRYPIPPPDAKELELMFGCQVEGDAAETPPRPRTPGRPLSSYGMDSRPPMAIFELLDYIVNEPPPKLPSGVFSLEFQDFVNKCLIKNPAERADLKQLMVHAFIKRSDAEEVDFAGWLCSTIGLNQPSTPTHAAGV
# [11] = 1-Octanol-aqueous phosphate buffer partition coefficient, logD of the compound at pH 7.4; assay type: physicochemical
# Outline: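 Partition of compound between 1-octanol and aqueous phosphate buffer, pH 7.4; reported as distribution coefficient.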
# [12] = Solubility of the compound in aqueous phosphate buffer at 25 degC at pH 7.4 after 24 hrs; assay type: physicochemical
# Homo sapiens [13] = species on record: Homo sapiens; assay: Selectivity for ERK (unknown origin) over C-RAF (unknown origin) at 1 uM; outline: as §1
# Homo sapiens [14] = species on record: Homo sapiens; assay: Selectivity for ERK (unknown origin) over MEK1 (unknown origin) at 1 uM; outline: as §1
# Homo sapiens [15] = species on record: Homo sapiens; assay: Selectivity for ERK (unknown origin) over AUR-B (unknown origin) at 1 uM; outline: as §1
# Homo sapiens [16] = species on record: Homo sapiens; assay: Selectivity for ERK (unknown origin) over AUR-C (unknown origin) at 1 uM; outline: as §1
# Homo sapiens [17] = species on record: Homo sapiens; assay: Selectivity for ERK (unknown origin) over MET (unknown origin) at 1 uM; outline: as §1
# Homo sapiens [18] = species on record: Homo sapiens; assay: Selectivity for ERK (unknown origin) over FAK (unknown origin) at 1 uM; outline: as §1
# [19] = GSH reactivity assessed as half life
# [20] = Stability in pH 7.4 buffer assessed as drug hydrolysis; assay type: physicochemical
# Outline: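 Compound held in pH 7.4 buffer alone at 37 °C, monitored over 11 hrs for hydrolysis.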
# [21] = target: Mitogen-activated protein kinase 3 (Mus musculus) (UniProt Q63844); assay: Binding affinity to ERK1 in mouse fibroblasts assessed as half-life
# Sequence of Mitogen-activated protein kinase 3 (Mus musculus) (Q63844 whole entry): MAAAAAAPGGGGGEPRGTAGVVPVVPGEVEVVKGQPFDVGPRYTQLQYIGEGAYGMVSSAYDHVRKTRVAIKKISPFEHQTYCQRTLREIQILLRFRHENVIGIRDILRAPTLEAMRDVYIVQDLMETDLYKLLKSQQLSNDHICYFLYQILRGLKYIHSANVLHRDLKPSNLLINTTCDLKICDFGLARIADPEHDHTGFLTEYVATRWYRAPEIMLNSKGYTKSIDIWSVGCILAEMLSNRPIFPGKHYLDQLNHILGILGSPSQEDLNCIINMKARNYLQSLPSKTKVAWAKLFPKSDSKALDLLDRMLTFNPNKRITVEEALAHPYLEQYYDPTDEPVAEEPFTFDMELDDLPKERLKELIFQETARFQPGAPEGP
# [22] = target: T2, Mitogen-activated protein kinase; ERK1/ERK2; conditions: Calu-6, 500 nM
# [23] = target: Mitogen-activated protein kinase 1 (Mus musculus) (UniProt P63085)
# Sequence of Mitogen-activated protein kinase 1 (Mus musculus) (P63085 whole entry): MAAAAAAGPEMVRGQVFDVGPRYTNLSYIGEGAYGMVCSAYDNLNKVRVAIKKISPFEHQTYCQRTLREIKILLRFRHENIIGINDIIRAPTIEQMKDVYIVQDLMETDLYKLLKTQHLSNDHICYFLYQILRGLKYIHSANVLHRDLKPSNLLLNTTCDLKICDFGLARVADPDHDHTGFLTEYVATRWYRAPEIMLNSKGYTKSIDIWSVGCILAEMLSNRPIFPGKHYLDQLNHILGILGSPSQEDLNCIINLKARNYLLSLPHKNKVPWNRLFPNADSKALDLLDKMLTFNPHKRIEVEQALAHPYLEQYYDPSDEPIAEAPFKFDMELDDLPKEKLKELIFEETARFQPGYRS
# [24] = target: T1, Mitogen-activated protein kinase 1; assay: Covalent binding to ERK2 (unknown origin) after 2 hrs by mass spectrometry
# Outline: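 ERK2 protein incubated with compound at 3-fold molar excess over protein, room temperature, 2 hours; sample diluted 10-fold and loaded immediately for intact-mass MS.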
# Homo sapiens [25] = species on record: Homo sapiens; assay: Selectivity for ERK (unknown origin) over FLT1 (unknown origin) at 1 uM; outline: as §1
# [26] = Stability to hydrolysis in pH 7.4 buffer measured over 11 hrs at 37 degC
# Homo sapiens [27] = species on record: Homo sapiens; assay: Selectivity for ERK (unknown origin) over DYRK2 (unknown origin) at 1 uM; outline: as §1
# Homo sapiens [28] = species on record: Homo sapiens; assay: Selectivity for ERK (unknown origin) over TRKA (unknown origin) at 1 uM; outline: as §1
# Homo sapiens [29] = species on record: Homo sapiens; assay: Selectivity for ERK (unknown origin) over AXL (unknown origin) at 1 uM; outline: as §1
# Homo sapiens [30] = species on record: Homo sapiens; assay: Selectivity for ERK (unknown origin) over CDK1 (unknown origin) at 1 uM; outline: as §1
# Homo sapiens [31] = species on record: Homo sapiens; assay: Selectivity for ERK (unknown origin) over IGF-1R (unknown origin) at 1 uM; outline: as §1
# Homo sapiens [32] = species on record: Homo sapiens; assay: Selectivity for ERK (unknown origin) over IR (unknown origin) at 1 uM; outline: as §1
Compound,microsomal CLint [3] [µL/min/mg],CLH (Hepatocyte) [µL/min/mg],IC50 [6] [nM],IC50 [7] [nM],IC50 [8] [nM],IC50 [9] [nM],IC50 (A-375) [nM],IC50 [10] [nM],logD [11],solubility at 24 h [12] [µM],Selectivity ratio (Homo sapiens [13]),Selectivity ratio (Homo sapiens [14]),other results
C=CC(=O)Nc1ccccc1Nc1nc(NC2CCOCC2)ncc1C(F)(F)F,38,270,6.9,8.5,22,65,53,> 10000,2.9,59,6,6,Selectivity ratio (Homo sapiens [1]): 6; Selectivity ratio (Homo sapiens [2]): 6; hepatocyte CLint [4]: 143 µL/min/1e6 cells; AUC(0-t) [5]: 21 µM·h; Selectivity ratio (Homo sapiens [15]): 6; Selectivity ratio (Homo sapiens [16]): 6
CCS(=O)(=O)N1CCc2cnc(NC3CCOCC3)nc2C1,,,9000,> 10000,10000,> 30000,,,,,,,
O=C(Nc1ccc2[nH]nc(-c3ccncc3)c2c1)[C@@H]1CCN(CC(=O)N2CCN(c3ccc(-c4ncccn4)cc3)CC2)C1,,,,,,,70,,3.2,< 2.1,,,
C=CC(=O)Nc1cnccc1Nc1nc(NC2CCOCC2)ncc1Cl,13,> 250,3.1,3,6.7,28,41,> 10000,2.3,150,2,2,T1/2 [19]: 0.7 h; Stability [20]: Stable; T1/2 [21]: 120 h; inhibition [22]: Active; T1/2 [23]: 54 h
CC(C)Nc1cc(-c2c[nH]c(C(=O)N[C@H](CO)c3cccc(Cl)c3)c2)c(Cl)cn1 [ULIXERTINIB],,,,,,,180,,> 4,8.5,,,
CCC(=O)Nc1ccccc1Nc1nc(NC2CCOCC2)ncc1Cl,,,480,4000,> 30000,> 30000,6600,,,,,,
COc1cc(O)c2c(c1)/C=C/C[C@H](O)[C@@H](O)C(=O)/C=C/C[C@H](C)OC2=O,,,5100,3700,1600,5700,4100,3400,1.6,47,,,
CCS(=O)(=O)Nc1ccc2[nH]nc(-c3ccncc3)c2c1,,,280,1800,10000,> 30000,> 30000,,,,,,
C=CS(=O)(=O)N1CCc2cnc(NC3CCOCC3)nc2C1,,,370,220,240,1100,,> 10000,1,760,2,2,Activity [24]: Active; T1/2 [19]: 0.257 h; Stability [20]: Stable; Stability [26]: Stable
C=CC(=O)Nc1ccccc1Nc1nc(Nc2ccnn2C)ncc1Cl,42,120,9.9,13,48,120,91,120,2.4,520,7,7,Selectivity ratio (Homo sapiens [18]): 7; Selectivity ratio (Homo sapiens [15]): 7; Selectivity ratio (Homo sapiens [16]): 7; Selectivity ratio (Homo sapiens [25]): 7
C=CC(=O)Nc1ccccc1Nc1nc(NC2CCOCC2)ncc1C,13,59,77,88,170,740,470,> 10000,2,170,2,2,
C=CS(=O)(=O)Nc1ccc2[nH]nc(-c3ccncc3)c2c1,,,7.5,17,120,470,1300,> 10000,2.2,7,8,,Activity [24]: Active; Selectivity ratio (Homo sapiens [15]): 8; Selectivity ratio (Homo sapiens [16]): 8; Selectivity ratio (Homo sapiens [25]): 8; Selectivity ratio (Homo sapiens [28]): 8
CNC(=O)c1ccc(F)cc1Nc1cc(Nc2cc(C)nn2C)ncc1C(F)(F)F,,,44,340,8700,5100,1400,> 10000,3.8,15,,,Selectivity ratio (Homo sapiens [29]): 10; Selectivity ratio (Homo sapiens [30]): 10; Selectivity ratio (Homo sapiens [1]): 10; Selectivity ratio (Homo sapiens [31]): 10; Selectivity ratio (Homo sapiens [32]): 10; Selectivity ratio (Homo sapiens [17]): 10; Selectivity ratio (Homo sapiens [18]): 10; Selectivity ratio (Homo sapiens [15]): 10; Selectivity ratio (Homo sapiens [16]): 10; Selectivity ratio (Homo sapiens [28]): 10

# Further molecules by falling IC50 [6], results first:
microsomal CLint [3] [µL/min/mg],CLH (Hepatocyte) [µL/min/mg],IC50 [6] [nM],IC50 [7] [nM],IC50 [8] [nM],IC50 [9] [nM],IC50 (A-375) [nM],IC50 [10] [nM],logD [11],solubility at 24 h [12] [µM],Selectivity ratio (Homo sapiens [13]),Selectivity ratio (Homo sapiens [14]),Compound,other results
,,260,,7500,10000,,> 10000,2.8,290,,,CNC(=O)c1ccccc1Nc1cc(NC2CCOCC2)ncc1Cl,
< 3,25,85,90,72,200,120,> 10000,0.9,770,4,4,C=CC(=O)Nc1ccccc1Nc1nc(N[C@H]2CC[C@H](N(C)C)CC2)ncc1Cl,Selectivity ratio (Homo sapiens [27]): 4; Selectivity ratio (Homo sapiens [25]): 4
,,74,110,380,1000,1400,4900,1.6,300,5,5,C=CS(=O)(=O)N1CCc2[nH]nc(-c3ccnc(C)c3)c2C1,Selectivity ratio (Homo sapiens [25]): 5
24,270,42,60,120,400,680,> 10000,2.5,40,2,2,C=CC(=O)Nc1ccccc1Nc1cc(NC2CCOCC2)ncc1Cl,
,,40,380,2100,2400,3400,> 10000,3.4,8.8,4,,CNC(=O)c1ccc(F)cc1Nc1cc(NC2CCOCC2)ncc1C(F)(F)F,Selectivity ratio (Homo sapiens [1]): 4; Selectivity ratio (Homo sapiens [17]): 4; Selectivity ratio (Homo sapiens [18]): 4
19,33,39,47,66,280,240,260,2.1,990,,,C=CC(=O)Nc1ccccc1Nc1nc(Nc2ccnn2C)ncc1C,
67,200,8.5,5.4,19,69,57,> 10000,2.7,46,4,,C=CC(=O)Nc1ccccc1Nc1nc(NC2CCOCC2)ncc1Cl,Activity [24]: Active; T1/2 [19]: 2.53 h; Stability [20]: Stable; Selectivity ratio (Homo sapiens [15]): 4; Selectivity ratio (Homo sapiens [16]): 4; Selectivity ratio (Homo sapiens [25]): 4
